# Like-named read-outs stand apart in the source and are kept apart here.
# What was measured:
# [1] = Pharmacokinetic analysis of plasma FF-10101 concentration in trial participants; assay type: in vivo, human
# [2] = target: T1, FLT3 (Homo sapiens, UniProt P36888); assay: Plasma inhibitory activity; assay type: cell-based
# T1 sequence (P36888 27-993): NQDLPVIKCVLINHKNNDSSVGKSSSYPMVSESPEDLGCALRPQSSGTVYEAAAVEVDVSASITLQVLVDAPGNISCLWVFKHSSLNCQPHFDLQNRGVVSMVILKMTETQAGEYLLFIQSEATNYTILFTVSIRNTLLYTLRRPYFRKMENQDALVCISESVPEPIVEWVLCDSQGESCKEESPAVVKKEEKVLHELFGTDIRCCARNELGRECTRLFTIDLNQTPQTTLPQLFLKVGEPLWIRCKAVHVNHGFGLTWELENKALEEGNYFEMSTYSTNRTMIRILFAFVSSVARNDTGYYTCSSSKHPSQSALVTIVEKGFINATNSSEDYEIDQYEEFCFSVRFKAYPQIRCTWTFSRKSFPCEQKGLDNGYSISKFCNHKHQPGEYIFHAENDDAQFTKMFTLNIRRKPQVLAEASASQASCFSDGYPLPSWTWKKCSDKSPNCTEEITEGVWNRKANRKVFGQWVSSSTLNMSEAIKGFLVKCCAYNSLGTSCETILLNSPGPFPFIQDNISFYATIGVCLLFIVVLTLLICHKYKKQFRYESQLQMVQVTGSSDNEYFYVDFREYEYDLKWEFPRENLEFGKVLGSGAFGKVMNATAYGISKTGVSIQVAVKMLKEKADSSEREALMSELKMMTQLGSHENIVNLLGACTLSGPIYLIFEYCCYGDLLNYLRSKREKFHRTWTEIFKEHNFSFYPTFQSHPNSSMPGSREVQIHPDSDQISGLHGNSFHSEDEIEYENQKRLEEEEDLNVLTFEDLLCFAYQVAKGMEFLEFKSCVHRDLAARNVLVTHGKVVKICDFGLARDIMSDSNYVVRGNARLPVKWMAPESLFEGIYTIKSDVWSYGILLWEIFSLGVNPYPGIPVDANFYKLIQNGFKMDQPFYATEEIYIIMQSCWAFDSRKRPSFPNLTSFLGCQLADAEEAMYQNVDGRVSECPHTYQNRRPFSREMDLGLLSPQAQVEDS
# Method in brief: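 Ex vivo surrogate for in vivo FLT3 inhibition. Participant plasma was prepared from lithium-heparin whole blood collected at cycle 1 time points, including pre-dose troughs on days 8 and 15. It was tested on FLT3-ITD Molm14 cells, and P-FLT3 was expressed as a percentage of baseline. Drug concentration in the same samples was measured by mass spectrometry and paired with PIA values across QD and BID cohorts.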
# [3] = assay type: in vivo, human; conditions: for Aspartate aminotransferase elevation, related TEAE / Creatine kinase increase, related TEAE / Diarrhea, related TEAE / Nausea, related TEAE: 54 participants
# [4] = tested on: relapsed and/or refractory AML; assay: Phase 1 dose escalation: response in patients with R/R AML; assay type: in vivo, human
# [5] = tested on: AML; conditions: cited from earlier work
# [6] = tested on: FLT3-TKD mutations; conditions: cited from earlier work
# [7] = 40 response-evaluable participants
# [8] = participants with history of FLT3-mutated AML at FLT3-inhibitory doses (150 mg QD, 225 mg QD, 50 mg BID, 75 mg BID)
compound,measurement,setting,value
CCCNc1nc(Nc2ccc(C#N)cc2)ncc1C#CCCCNC(=O)[C@H](C)N(C)C(=O)/C=C/CN(C)C [FF-10101],effect of food on absorption,[1]; after oral dosing,unaffected by food
same,half-life,"[1]; human, plasma, po",~10 h
same,dose levels at which inhibition of P-FLT3 was most effective,"[2]; PIA, escalating doses","150 mg daily, 225 mg daily, 50 mg BID, and 75 mg BID"
same,plasma concentration of FF-10101 associated with more complete inhibition (PIA),[2]; cycle 1 plasma samples,> 100 ng/mL
same,FF-10101 concentration achieving maximal trough suppression of P-FLT3 activity,[2]; maximal trough suppression eg <5% of baseline,> 200 ng/mL
same,participants with DLT,"[3]; 50 mg BID cohort, grade 3 maculopapular rash",1 of 7
same,participants with DLTs,"[3]; 100 mg BID cohort, 5 participants",2 participants
same,participants reporting at least 1 treatment emergent AE (TEAE),"[3]; 53 of 54 participants, all cohorts",98.1%
same,participants reporting diarrhea,[3]; <100 mg/dose,21.2%
same,"Aspartate aminotransferase elevation, related TEAE",[3]; All grades,14 (25.9) participants (%)
same,"Creatine kinase increase, related TEAE",[3]; All grades,16 (29.6) participants (%)
same,"Diarrhea, related TEAE",[3]; All grades,15 (27.8) participants (%)
same,"Nausea, related TEAE",[3]; All grades,19 (35.2) participants (%)
same,"Aspartate aminotransferase elevation, related TEAE",[3]; Grade 1-2,10 (18.5) participants (%)
same,"Creatine kinase increase, related TEAE",[3]; Grade 1-2,11 (20.4) participants (%)
same,"Diarrhea, related TEAE",[3]; Grade 1-2,13 (24.1) participants (%)
same,"Nausea, related TEAE",[3]; Grade 1-2,19 (35.2) participants (%)
same,"Aspartate aminotransferase elevation, related TEAE",[3]; Grade ≥3,4 (7.4) participants (%)
same,"Creatine kinase increase, related TEAE",[3]; Grade ≥3,5 (9.3) participants (%)
same,"Diarrhea, related TEAE",[3]; Grade ≥3,2 (3.7) participants (%)
same,"Nausea, related TEAE",[3]; Grade ≥3,0 (0) participants (%)
same,participants with grade 3 diarrhea,[3]; all cohorts,4 participants
same,recommended phase 2 dose (RP2D),[3]; oral,75 mg BID
same,maximum tolerated dose (MTD),"[3]; oral, 28-day cycles",75 mg BID
same,participants reporting grade 1-3 diarrhea,"[3]; ≥100 mg/dose (100 mg QD, 150 mg QD, 225 mg QD, 100 mg BID)",76.2%
same,number of CR,[4]; [7],1
same,number of CRh,[4]; [7],1
same,number of CRp,[4]; [7],2
same,number of PR,[4]; [7],1
same,overall response rate (CR + CRh + CRp + PR),[4]; [7],12.5%
same,number of CR,[4]; [8],1
same,number of CRp,[4]; [8],2
same,number of PR,[4]; [8],1
CO[C@@H]1[C@H](N(C)C(=O)c2ccccc2)C[C@H]2O[C@]1(C)n1c3ccccc3c3c4c(c5c6ccccc6n2c5c31)C(=O)NC4 [Midostaurin],single-agent activity,[5],no single-agent activity
CNC(=O)c1cc(Oc2ccc(NC(=O)Nc3ccc(Cl)c(C(F)(F)F)c3)cc2)ccn1 [Sorafenib],activity against FLT3-TKD mutations,[6],inactive
